From PubChem BioAssay
An excerpt weighted towards active compounds, which were near 2.1% of everything screened.
Dynein transport – dynein cargo transport inhibition; 3617.4 mouse cells, GR-EGFP nuclear translocation imaging; test concentration mostly 20 µM; stimulated with dexamethasone, 1 µM; stronger effect = lower value; z-score, hits read low; 220,000 compounds, 0.47% hits; AID 1381;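 active means plate z-score of nuclear minus cytoplasmic receptor signal below a set negative limit, without overly bright fluorescence or cell loss, cut at about -3.5 in these data, passing the limit was not always enough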;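 further: z-score of nuclear minus cytoplasmic ring GR-EGFP intensity difference per well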
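Buffer or medium: Induction medium lacking tetracycline, stripped serum | Also added: Dexamethasone agonist, 1.0 µM final, for 30 min | Timing: 48 h induction, 1 h compound, 30 min dex at 37 °C | Detection: Formaldehyde fixation, Hoechst nuclear stain, 10x automated fluorescence imaging | Measure: Nuclear versus cytoplasmic GR-EGFP signal, averaged per well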
Hsp70 act – Hsp70 transcriptional activation, primary screen; 200,000 compounds, 0.04% hits; activation, % at 10 µM; HeLa Hsp70 promoter luciferase reporter, luminescence; scaled: vehicle 0, proteasome-inhibitor control 100%;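 active means activation above the mean across all tested compounds plus 3 SD, cutoff set per campaign, cut at about 5.5% in these data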;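 further: 100% = MG132 at 30 µM as the positive control and 0% = DMSO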
Autophagy mod – alters autophagy in cells. MEF GFP-LC3 puncta imaging; test concentration mostly 10 µM. calls only at 10 µM (by protocol). 190,000 compounds, 0.98% hits. AID 463193;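 active means percentage of spot-positive cells more than 3 SD above its plate mean, without a fluorescence outlier flag or 80% toxicity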;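 further: spot-positive cell cutoff set from DMSO-treated cells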
MT stabilize HCS – microtubule stabilization, imaging screen. HeLa tubulin immunostaining HCS, 24 h; share of cells brighter than vehicle mean+2SD. % tubulin-high responders, % at 10 µM. 200,000 compounds, 0.83% hits;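 active means plate Z-score above 3 for both tubulin-high and condensed-nucleus cell shares, with cell loss under 80%, at 10 µM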;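 further: anti alpha tubulin signal scored within the nucleus-defined area of each cell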
bCat nuc transl – beta-catenin nuclear translocation modulation; HeLa beta-catenin nuclear translocation, immunofluorescence imaging; nuclear translocation activity, % at 5 µM; 190,000 compounds, 0.3% hits;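 active means nuclear translocation activity above 50% at 5 µM, with a well cell count of 50 or more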;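 further: per-cell ratio of nuclear to cytoplasmic median beta-catenin stain intensity; plate controls were DMSO negative control for no effect and GSK-3 inhibitor IX positive control for full effect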
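test system = HeLa cells, endogenous beta-catenin | dosing = single 5 µM dose plus 0.02–20 µM confirmation series | times = compound treatment 24 h, 37°C, 5% CO2 | technique = beta-catenin immunofluorescence imaging with DAPI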
* hit, by the source's call; i = inactive; . = not tested or not shown; + = active, no number.

SMILES	Dynein transport	Hsp70 act	Autophagy mod	MT stabilize HCS	bCat nuc transl
NC(=O)N/N=C/c1ccc(-c2ccc([N+](=O)[O-])cc2)o1	-0.23	.	.	.	4
O=C(Nn1cnnc1)c1cc(-c2cccc(Br)c2)nc2ccccc12	-0.21	.	.	.	0
Cc1ccc2cc(CN(Cc3ccco3)C(=O)c3cccs3)c(=O)[nH]c2c1	0.65	0	i	34*	.
C=C(C)COc1ccc(-c2n[nH]c(C)c2-c2ccc(Br)cc2)c(O)c1	-1.1	0	+	26*	.
COc1cc(NC(=S)NC(=O)c2ccco2)ccc1NC(=O)C(C)C	-1.2	1	i	6	0
Cc1cc(-c2nnc(-c3cccc(Cl)c3)o2)no1	-0.75	.	.	.	-7
COc1cc(C(C[N+](=O)[O-])c2c(C)[nH]c3ccccc23)ccc1O (stereo not drawn)	-0.28	-1	+	2	-4
Cc1ccc(S(=O)(=O)Cc2ccc(C(=O)N3CCN(c4cc(C)ccc4C)CC3)o2)cc1	-0.87	-1	i	29*	-3
O/N=C1\CCCC\C1=C/c1ccccc1	-0.51	0	i	5	3
O=C(CCCc1nc2ccccc2s1)NCc1cccnc1	3	0	i	2	-5
C=CCNC(=O)C(=O)NCCOc1ccccc1Cl	-0.25	0	i	23*	3
CCN(CC)c1ccc(/C=C(/C#N)C(=O)NCc2ccccc2)o1	-0.2	0	+	2	1
Cc1[nH]c2ccccc2c1C(C[N+](=O)[O-])c1cccc(O)c1 (stereo not drawn)	0.65	0	i	2	1
COc1ccccc1NC(=O)C1=C(C)NC(SCC(=O)c2ccc(C)cc2)=C(C#N)C1c1ccco1 (stereo not drawn)	-0.7	0	+	2	1
Nc1ccc2c(c1)Cc1cc([N+](=O)[O-])ccc1-2	-6.9	0	+	3	-1
COc1cc(/C=N/Nc2nc(Nc3ccccc3)nc(-n3nc(C)cc3C)n2)cc(OC)c1OC	-0.45	0	+	5	-2
C=CCn1c(SCc2nc3sc(C(=O)O)c(C)c3c(=O)[nH]2)nnc1-c1ccccc1	1.9	0	+	3	-2
COc1cccc(NC(=O)CCc2nc(-c3ccccc3F)no2)c1	0.037	0	i	4	0
COc1ccc(-c2coc3cc4oc(=O)c5ccccc5c4cc23)cc1F	-0.58	0	i	12	141*
COc1ccccc1NC(=O)c1c(N=Cc2ccccc2O)cnn1C	-0.16	1	i	4	4
COc1cccc(C(=O)NC(c2ccccc2)C2CCCC2)c1 (stereo not drawn)	0.47	0	i	3	0
CC(C)NC(=O)C1CCN(C2CCN(Cc3ccc4cccc(F)c4n3)CC2)CC1	4.5	0	i	4	2
COc1ccc(/C=N/NC(=O)c2ccc(Cl)cc2Cl)cc1COC(C)=O	0.9	0	i	21*	2
COc1ccc(N(C)C(=O)c2ccc3nc(-c4ccccc4)c(-c4ccccc4)nc3c2)cc1	-1.2	0	i	25*	-1
CCOc1ccc(NC(=O)CN(c2ccc([N+](=O)[O-])cc2)S(=O)(=O)c2ccccc2)cc1	-0.69	0	i	14*	0
SMILES	Dynein transport	Hsp70 act	Autophagy mod	MT stabilize HCS	bCat nuc transl
COc1ccc(Cn2c(C3CC3)nc3ccc(NC(=O)c4ccco4)cc3c2=O)cc1	-0.21	0	i	13*	-1
C=C(C)COc1ccc(-c2[nH]ncc2Oc2ccc(OC)cc2)c(O)c1	-0.47	.	.	.	1
CC/C(=N/Nc1ccccc1)c1cnnc(-c2ccccc2)n1	0.3	0	+	5	2
Cc1ccc(NC2=CC(=O)CC(c3ccccc3)C2)cc1 (stereo not drawn)	-0.37	0	i	20*	10
Cc1cc(NC(=O)/C(C#N)=C/c2ccc(-c3cccc(C(F)(F)F)c3)o2)n(-c2ccccc2)n1	-0.45	0	i	4	0
COc1cccc(N=Nc2c(N)[nH]n3c(=O)c4c(nc23)CCCC4)c1	-0.034	0	+	3	1
CCOc1ccc2nc(NC(=S)N(C)C)sc2c1	-2.1	0	+	1	.
CC(=O)Nc1ccc(S(=O)(=O)Nc2c(C)nn(-c3ccccc3)c2C)cc1	0.6	0	i	4	-4
Cc1ccc2[nH]c3c(c2c1)CN(C(=O)CN1c2ccc(F)cc2CCC1C)CC3 (stereo not drawn)	0.38	0	i	38*	30
CCS(=O)(=O)N1Cc2ccccc2CC1C(=O)Nc1ncc(C)s1 (stereo not drawn)	0.79	0	+	4	0
COc1ccc(Cl)c(N2CCN(CCCNC(=O)Nc3ccc(C)cc3)CC2)c1	0.64	-1	+	4	-1
CC(C)n1nc(C(=O)Nc2cccc(S(=O)(=O)NCc3ccco3)c2)c2ccccc2c1=O	0.14	.	.	.	-1
Cc1c(O)ccc2c(O)c(NC(=O)c3ccc4c(c3)CCC(C)(C)O4)c(=O)oc12	-0.43	.	.	.	-5
Cc1ccc(C(=O)Nc2cc3ccccc3oc2=O)cc1	-0.47	-1	i	33*	84*
COc1ccc(C=O)cc1Cn1ccnc1	-0.69	0	i	3	0
CCN(CC)CC(=O)Nc1ccc2c(c1)N(C(=O)CN(CC)CC)c1ccccc1CC2	-1.2	0	i	2	-4
COc1cccc(-c2nc(Oc3cc(C)cc(C)c3)c3ccccc3n2)c1O	0.23	0	+	6	0
CCN(CC)c1ccc(/C=N/NC(=O)c2cnccn2)cc1	0.58	0	i	23*	23
C/C(=N/NC(=O)CCc1c(C)n[nH]c1C)c1cccc([N+](=O)[O-])c1	0.25	.	.	.	-2
CN(C)CCCNC1=CC(=O)CC(c2ccccc2)C1 (stereo not drawn)	0.41	0	i	2	0
O=C(CCc1nc(-c2ccccc2F)no1)Nc1ccc(Oc2ccccc2)cc1	-0.25	0	i	24*	-2
O=C(Nc1nc2ccccc2[nH]1)c1cccs1	-0.57	0	i	4	-1
CCOc1cc(/C=N/NC(N)=S)cc(Br)c1OCc1ccccc1C	1.7	0	+	1	-2
CC(=O)O[C@@]12CO[C@@H]1C[C@H](O)[C@@]1(C)C(=O)[C@H](O)C3=C(C)[C@@H](OC(=O)[C@H](O)[C@@H](NC(=O)OC(C)(C)C)c4ccccc4)C[C@](O)([C@@H](OC(=O)c4ccccc4)[C@H]21)C3(C)C	.	0	.	.	77*
CCN(CC)c1ccc(NC(=O)c2ccccc2F)cc1	-0.14	0	i	52*	.
CCOC(=O)COc1cccc2c(=O)n(CC(=O)NCc3ccccc3)ccc12	-0.45	.	.	.	56*
CCn1cnc2scc(-c3ccccc3)c2c1=O	0.25	0	i	3	.
O=[N+]([O-])c1ccc(Cl)cc1N1CCCCC1	0.82	0	+	2	0
